Results of several laboratories.
Cell line: MCF7
Read-out: cell growth or viability

| Structure (SMILES) | test | setting | IC50 |
| --- | --- | --- | --- |
| COc1cc(N=C2C(=O)Nc3ccccc32)cc(OC)c1 | MTT | 48 h | 16.2 µM |
| O=[N+]([O-])c1cc(Br)c(O)c(C=NNc2ccc(Br)cc2)c1 | MTT | 24 h | 9.23 µM |
| CNc1cccc(Nc2nc(-c3ccncc3)nc3c2CNCC3)c1 | MTT | – | > 100 µM |
| O=C1C(Cl)=C(n2ccnc2)C(=O)c2ccccc21 | MTT | 24 h | 48.8 µg/mL |
| c1ccc(Cc2nnc(-c3nn(Cc4ccccc4)c4ccccc34)o2)cc1 | – | 48 h | 114 µM |
| Cc1ccc(CN2C(=O)C(=Nc3c(C(C)C)cccc3C(C)C)c3ccccc32)cc1 | MTT | 48 h | 53.1 µM |
| COc1cccc2c1C(=O)c1c(O)c3c(c(O)c1C2=O)C[C@@](O)(C(=O)CO)C[C@@H]3O[C@H]1C[C@H](N)[C@H](O)[C@H](C)O1 | MTT | – | 5.8 µg/mL |
| NS(=O)(=O)c1ccc(-n2nc(C(=O)NN3C(=O)CCC3=O)cc2-c2ccccc2)cc1 | fluorescence | 48 h | 32.5 µM |
| O=S(=O)([O-])c1ccc(O)c(C=NNC(=S)Nc2cccc3ccccc23)c1.[Na+] | MTT | 24 h | > 800 µg/mL |
| Fc1ccc(NC(=S)N/N=C/c2cccc3cc4ccccc4nc23)cc1 | MTT | 48 h | > 50 µM |
| NS(=O)(=O)c1ccc(-n2nc(C(=O)NN=Cc3ccccc3O)cc2-c2ccccc2)cc1 | fluorescence | 48 h | 18 µM |
| CC(=O)c1c(O)c2ccccc2oc1=O | MTT | 48 h | 32.5 µM |
| Cc1cccc(N=C2C(=O)Nc3ccccc32)c1 | MTT | 48 h | 73.4 µM |
| Clc1ccc(Cn2nc(-c3ncc(-c4ccccc4)s3)c3ccccc32)c(Cl)c1 | – | 48 h | 65.2 µM |
| O=C1CS/C(=N\c2cc(C(F)(F)F)ccc2-c2nnc(N3C(=O)CS/C3=N\c3ccc(F)c(O)c3)s2)N1c1ccc(F)c(O)c1 | MTT | – | 25.8 µM |
| NNc1nc2c(Cl)cc(Cl)cc2c(=O)n1-c1ccc(F)cc1 | MTT | 48 h | > 200 µM |
| COc1ccccc1-n1cc(CNC(=O)[C@@]2(C)[C@H](O)CC[C@@]3(C)[C@H]2CC[C@]2(C)[C@@H]3C(=O)C[C@@H]3[C@@H]4[C@@H](C)[C@H](C)CC[C@]4(C)CC[C@]32C)nn1 | MTT | 24 h | 73.4 µM |
| NNc1nc2ccc(Br)cc2c(=O)n1-c1ccccc1 | MTT | 48 h | 46.4 µM |
| CCCNC(=S)N/N=C/c1cccc2cc3ccccc3nc12 | MTT | 48 h | 48.1 µM |

| Structure (SMILES) | test | setting | IC50 |
| --- | --- | --- | --- |
| Cc1ccc(NNc2nc3c(Cl)cc(Cl)cc3c(=O)n2-c2ccccc2)cc1 | MTT | 48 h | > 200 µM |
| Clc1ccc(Cn2nc(-c3nc(-c4ccccc4)no3)c3ccccc32)c(Cl)c1 | – | 48 h | 66.5 µM |
| O=C1CS/C(=N\c2ccccc2Cl)N1c1nnc(-c2ccc(C(F)(F)F)cc2/N=C2\SCC(=O)N2c2ccccc2Cl)s1 | MTT | – | 47.1 µM |
| C(=N\Nc1cc(N/N=C/c2ccc3ccccc3n2)nc(-c2ccccc2)n1)/c1ccc2ccccc2n1 | MTT | 48 h | 7.05 µM |
| O=C(O)c1c[nH]c2ccc(Oc3ccccc3)cc2c1=O | MTT | 24 h | 311 µM |
| C[C@H]1[C@H](C)CC[C@]2(C)CC[C@]3(C)C(=CC(=O)[C@@H]4[C@@]5(C)CC[C@@H](O)[C@](C)(C(=O)NCc6cn(-c7cccc(Br)c7)nn6)[C@@H]5CC[C@]43C)[C@H]12 | MTT | 24 h | 67 µM |
| CC(C)c1cccc(C(C)C)c1N=C1C(=O)N(Cc2ccccc2)c2ccccc21 | MTT | 48 h | 12.6 µM |
| COc1ccccc1/C=N/N=C1\C(=O)Nc2ccccc21 | MTT | 24 h | 45.6 µg/mL |
| CC(=O)c1nc2ccccc2n1Cc1cn([C@@H]2O[C@H](CO)[C@H](O)[C@H](O)[C@H]2O)nn1 | LDH | 48 h | 2.89 µM |
| O=C(C=Cc1cccs1)c1ccc(OCCCOc2ccc(C(=O)C=Cc3cccs3)cc2)cc1 | MTT | 48 h | 4.05 µM |
| COc1ccc(N=C2SCC(=O)N2c2nnc(-c3ccc(C(F)(F)F)cc3N=C3SCC(=O)N3c3ccc(OC)cc3)s2)cc1 | MTT | – | 73.5 µM |
| CNC(=O)c1cc(Oc2ccc(NC(=O)Nc3ccc(Cl)c(C(F)(F)F)c3)cc2)ccn1 | MTT | 48 h | 7.06 µM |
| Cc1ccc(C(C)C)c(OC2=C(Cl)C(=O)c3ccccc3C2=O)c1 | MTT | 24 h | 4.59 µg/mL |
| O=[N+]([O-])c1ccc(O)c(C=NNc2ccc(Cl)cc2)c1 | MTT | 24 h | 9.3 µM |
| CCOC(=O)C(=CNc1ccc(Oc2ccccc2)cc1)C(=O)OCC | MTT | 24 h | 102 µM |
| C/C(=N\c1nc(N)nc(/N=C(\C)c2c(O)c3ccccc3oc2=O)n1)c1c(O)c2ccccc2oc1=O | MTT | 48 h | 6.68 µM |
| COc1ccc(N(Cc2csc(-c3ccc(Br)cc3)n2)C(=O)CCCCCC(=O)NO)cc1 | MTT | 72 h | 9.21 µM |
| CC(C)Cc1ccc([C@H](C)C(=O)O)cc1 | SRB | 72 h | 399 µM |
| O=C(CCc1ccc(Cl)cc1)N1C(=O)C(=Nc2ccc(Cl)cc2Br)c2ccccc21 | MTT | 48 h | 34.1 µM |

| Structure (SMILES) | test | setting | IC50 |
| --- | --- | --- | --- |
| CO[C@H]1[C@H](O[C@H]([C@H]2O[C@@H](n3ccc(=O)[nH]c3=O)[C@H](O)[C@@H]2O)[C@H](NCCCNC(=O)[C@@H](NC(=O)[C@@H](NC(=O)N[C@H](C(=O)O)C(C)C)[C@@H]2CCN=C(N)N2)[C@@H](O)C(C)C)C(=O)O)O[C@H](CN)[C@H]1O | WST-1 | – | > 35 µM |
| O=C1CS/C(=N\c2cc(C(F)(F)F)ccc2-c2nnc(N3C(=O)CS/C3=N\c3ccc(-c4ccccc4)cc3)s2)N1c1ccc(-c2ccccc2)cc1 | MTT | – | 90.1 µM |
| O=[N+]([O-])c1cc(Br)c(O)c(C=NNc2ccc(Cl)cc2)c1 | MTT | 24 h | 10.1 µM |
| CC(=NNC(=O)c1cc(-c2ccccc2)n(-c2ccc(S(N)(=O)=O)cc2)n1)c1ccc(Br)cc1 | fluorescence | 48 h | 35.4 µM |
| CN1CCC(NC2CCc3[nH]c4c(C(N)=O)ccc(-c5ccccc5Cl)c4c3C2)CC1 (centres unmarked) | – | 96 h | 0.0164 µM |
| Cc1nc2ccc(-c3ccc(OCc4ccccc4)c(F)c3)cc2c(O)c1C(=O)O | MTT | 48 h | ≥ 100 µM |
| C/C(=N\CCNCCNCC/N=C(\C)c1c(O)c2ccccc2oc1=O)c1c(O)c2ccccc2oc1=O | MTT | 48 h | 7.52 µM |
| O=C(O)c1cn(Cc2ccc(C(F)(F)F)cc2)c2ccc(Oc3ccccc3)cc2c1=O | MTT | 24 h | 38.5 µM |
| Fc1ccc2c(-c3nnc(Cc4ccccc4)s3)nn(Cc3ccc(Cl)cc3Cl)c2c1 | – | 48 h | 89.3 µM |
| CC(=O)OC[C@H]1O[C@@H](n2cc(Cn3c(C(C)=O)nc4ccccc43)nn2)[C@H](OC(C)=O)[C@@H](OC(C)=O)[C@H]1OC(C)=O | LDH | 48 h | 3.79 µM |
| O=C1Nc2ccccc2C1=Nc1ccccc1I | MTT | 48 h | 42.6 µM |
| NNc1nc2c(Cl)cc(Cl)cc2c(=O)n1-c1ccc(Cl)cc1 | MTT | 48 h | > 200 µM |
| Cc1nc2ccc(-c3ccc(F)cc3)cc2c(O)c1C(=O)O | MTT | 48 h | ≥ 100 µM |
| O=C1C(=Nc2ccc(Cl)cc2)c2ccccc2N1Cc1ccc(Br)cc1 | MTT | 48 h | 2.16 µM |
| Cc1nnc(-c2nn(Cc3ccc(Cl)cc3Cl)c3ccccc23)o1 | – | 48 h | 19.8 µM |
| COc1cccc2c1C(=O)c1c(O)c3c(c(O)c1C2=O)C[C@@](O)(C(=O)CO)C[C@@H]3O[C@H]1C[C@H](N)[C@H](O)[C@H](C)O1 | LDH | 48 h | 1.81 µM |
| C[C@H]1[C@H](C)CC[C@]2(C)CC[C@]3(C)C(=CC(=O)[C@@H]4[C@@]5(C)CC[C@@H](O)[C@](C)(C(=O)NCc6cn(-c7ccccc7)nn6)[C@@H]5CC[C@]43C)[C@H]12 | MTT | 24 h | 124 µM |
| Cc1ccc(CN2C(=O)C(=Nc3cccc(C)c3)c3ccccc32)cc1 | MTT | 48 h | 2.8 µM |
